# Test results taken from publication PMC10646973 (Biochemistry, 2023).
# pIC50: −log10 of the molar value.
# Experiments:
# [1] = tested on: protein arginine and protein lysine methyltransferases (PRMTs and PKMTs) in HT-29 colorectal cells; test: Protein methylation marks; type: cell-based; details: HT-29 cells, 6 days, positive control
# Procedure, shortened: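 HT-29 colorectal cells were exposed to the test compound for 6 days. Soluble protein was then extracted and immunoblotted for symmetric dimethylarginine, asymmetric dimethylarginine and trimethyl-lysine marks. The SDMA positive control was a PRMT5-specific inhibitor, and the ADMA positive control was a type I PRMT (PRMT1/4) inhibitor.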
# PNMT = details: read-out: apparent IC50; cited from earlier work
smiles,measurement,setting,value
"CC(=O)N1CCC(Nc2cc(C(=O)NC[C@H](O)CN3CCc4ccccc4C3)ncn2)CC1 [GSK3326595, reference compound]",SDMA (Western blot),[1],no band corresponding to SDMA
NC(=O)c1cccc(C#CCN(CC[C@H](N)C(=O)O)C[C@H]2O[C@@H](n3cnc4c(N)ncnc43)[C@H](O)[C@@H]2O)c1 [LL320],pIC50,PNMT,< 4.00
"CC(C)Oc1ccc(-c2c[nH]cc2CN(C)CCN)cc1 [MS023, reference compound]",ADMA (Western blot),[1],no evidence of ADMA
